Screening results: PubChem BioAssay, several laboratories
Hits are enriched below; roughly 3.1% of the tested compounds scored in any of these assays.
V-ATPase pHluor: regulators of yeast V-ATPase proton transport; S. cerevisiae, pHLuorin cytosolic pH fluorescence; response, % at 10 µM; actives 0.37% (n = 350,000); in the data active = response mostly above about 7.3%, no sharp cut-off; inactive = mostly below about 5.4%; also: actives read high
MPTP inh: inhibitors of mitochondrial permeability transition pore; isolated mouse mitochondria, Ca2+ swelling absorbance, 30 min; actives 1.4% (n = 360,000); AID 602449; inhibition, % at 10 µM;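 active = inhibition of 50% or more, scaled per plate between neutral and stimulator controls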
ADAM10 inh: ADAM10 inhibition, QFRET primary screen; inhibition, % at 7 µM; recombinant ADAM10, EDANS/DABCYL FRET peptide cleavage, 3 h; actives 0.62% (n = 370,000); O14672;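 active = inhibition above a per-campaign cutoff equal to the mean of compounds falling between control-based bounds plus 3 SD, cut at about 20% in these data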
Target sequence (O14672 214-748 limits assumed): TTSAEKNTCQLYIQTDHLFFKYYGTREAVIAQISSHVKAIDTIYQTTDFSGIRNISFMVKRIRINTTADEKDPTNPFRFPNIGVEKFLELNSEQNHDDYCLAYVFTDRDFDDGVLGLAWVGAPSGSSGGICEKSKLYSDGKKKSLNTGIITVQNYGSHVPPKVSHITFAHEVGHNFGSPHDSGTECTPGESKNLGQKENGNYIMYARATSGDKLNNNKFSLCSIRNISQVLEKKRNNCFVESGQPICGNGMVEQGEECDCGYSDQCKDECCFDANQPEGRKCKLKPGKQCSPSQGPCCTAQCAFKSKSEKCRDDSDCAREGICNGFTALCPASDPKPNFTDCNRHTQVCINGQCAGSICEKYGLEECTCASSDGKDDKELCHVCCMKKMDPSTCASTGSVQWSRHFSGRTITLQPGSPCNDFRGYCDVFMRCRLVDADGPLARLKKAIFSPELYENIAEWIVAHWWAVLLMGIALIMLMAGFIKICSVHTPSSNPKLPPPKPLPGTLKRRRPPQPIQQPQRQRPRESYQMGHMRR
ADAM17 inh: inhibits human ADAM17; recombinant ADAM17, EDANS/DABCYL FRET peptide cleavage; inhibition, % at 6.95 µM; actives 0.83% (n = 370,000); AID 720648;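 active = inhibition above the mean of compounds lying between control limits plus 3 SD, set per campaign, cut at about 8.5% in these data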
Hep lipid drop: modulators of hepatic lipid droplet formation; AML12 mouse hepatocytes, oleate lipid droplets, BODIPY imaging; inhibition, % at 6.5 µM; actives 0.4% (n = 240,000);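 active = lipid droplet intensity inhibited by at least 50%, with more than 500 cells counted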
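Assay system: AML12 hepatocytes (mouse); Probe or stimulus: oleic acid at 100 µM to induce lipid droplet formation; Dosing: compound at 6.5 µM only; Schedule: compound with oleate, overnight; Detection: fluorescence imaging, 20x objective, two fields per well; Measure: % inhibition of lipid droplet signal.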
aDG glyco up: increases alpha dystroglycan glycosylation | Pro5-aDG cells, alpha-DG glycosylation AlphaScreen (IIH6); 0% Pro5, 100% B10-LARGE cell signal | activation, % at 10 µM | actives 0.22% (n = 360,000);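 active = activation of at least 8% versus controls, or a plate z-score of at least 8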;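 also: Pro5 are CHO cells carrying HIG-tagged alpha-DG that lacks glycosylation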
Rh123 counter: membrane potential counter-screen of mitochondrial pore inhibitors; shares compounds with MPTP inh; isolated mitochondria, Rhodamine 123 fluorescence; inhibition, % at 10 µM; actives 78% (n = 5,000); AID 624504; in the data active = inhibition above about 22%
MPTP abs DR: dose response confirmation of mitochondrial permeability transition pore inhibitors; shares compounds with MPTP inh; isolated mitochondria swelling, absorbance; IC50, µM; actives 58% (n = 780); AID 651561; in the data active = IC50 below about 20 µM
MPTP counter DR: active in counter-screen for permeability transition pore inhibitors. shares compounds with MPTP inh. isolated mitochondria counterscreen, fluorescence read-out. IC50, µM. actives 49% (n = 780); in the data active = IC50 below about 80 µM
Each line names hits and unclear results; the compound was inactive in the other large screens (follow-up assays come after a bar, where shown).

CCOC(=O)CNCCC(=O)c1ccc(Br)cc1	MPTP inh 55 | Rh123 counter inactive | MPTP abs DR inactive | MPTP counter DR inactive
Cc1ccc(-c2cc3nc(-c4ccco4)cc(N4CCN(Cc5ccoc5)CC4)n3n2)cc1	none (no result: V-ATPase pHluor, MPTP inh, Hep lipid drop, aDG glyco up)
O=C(OCc1ccccc1)[C@H](Cc1ccccc1)NC(=O)[C@@H]1CC=C[C@@H]2CCN(C3CCCCC3)C(=O)[C@@H]21	none (no result: V-ATPase pHluor, MPTP inh, Hep lipid drop, aDG glyco up)
Cc1ccc(Nc2n[nH]c(C)c2[N+](=O)[O-])cc1	none
Fc1ccc(-n2cc(CNCCc3ccccn3)c(-c3ccccc3Cl)n2)cc1	MPTP inh 72.2 | Rh123 counter inactive | MPTP abs DR 9.84 | MPTP counter DR 47.7
O=C1NC(=S)S/C1=C\c1cc2ccccc2nc1N1CCCCC1	MPTP inh 73 | Rh123 counter 67
N/C(=N\OC(=O)Nc1ccc(Cl)cc1)c1ncc(C(F)(F)F)cc1Cl	MPTP inh 56.1 | Rh123 counter 112.7
CC(C)C[C@H]1COc2cccc(F)c2S(=O)(=O)N1Cc1cn(Cc2ccco2)nn1	none (no result: V-ATPase pHluor, MPTP inh, Hep lipid drop, aDG glyco up)
FC(F)(F)c1cc(CO[C@@H]2CCCN[C@@H]2c2ccccc2)cc(C(F)(F)F)c1	MPTP inh 103 (no result: Hep lipid drop) | Rh123 counter inactive | MPTP abs DR 4.3 | MPTP counter DR 54
CCCCn1c(=N)n(CC(O)COc2ccccc2)c2ccccc21 (stereo unspecified)	MPTP inh 76 (no result: Hep lipid drop) | Rh123 counter inactive | MPTP abs DR 13 | MPTP counter DR 36
Cc1ccc(-n2c(SCC(=O)c3ccccc3Br)nnc2-c2ccncc2)cc1	none (no result: V-ATPase pHluor, MPTP inh, Hep lipid drop, aDG glyco up)
COC(=O)c1cc(-c2ccc(C(C)=O)cc2)c(=O)n2c1CCC2	none (no result: V-ATPase pHluor, MPTP inh, Hep lipid drop, aDG glyco up)
O=S(=O)(N[C@H]1C[C@@H](NS(=O)(=O)OCC(Cl)(Cl)Cl)C2CCCCC21)OCC(Cl)(Cl)Cl (stereo partly specified)	MPTP inh 64 | Rh123 counter 91
COc1cc(C(O)c2nc(-c3ccc(F)c(Cl)c3)cs2)ccc1F (stereo unspecified)	none (no result: V-ATPase pHluor, Hep lipid drop)
Cc1cccc(NCCC(=O)c2ccc(Br)cc2)c1	none (no result: Hep lipid drop)
COC(=O)c1scc(S(=O)(=O)C(C)C)c1N/N=C(\C#N)C(=O)c1ccc(Cl)cc1	MPTP inh 73 | Rh123 counter 78
Clc1ccc2c(NCc3ccccc3)ccnc2c1	MPTP inh 88 | Rh123 counter 83
O=C1CC(Nc2ccc(N3CCOCC3)cc2)C(=O)N1Cc1ccccc1 (stereo unspecified)	none
O=C1NC(=S)SC1=Cc1ccccc1Cl	MPTP inh 90 (no result: Hep lipid drop) | Rh123 counter 91
NCCCn1c(C(=O)c2ccc(Cl)cc2)c2ccc(C(F)(F)F)cc2[n+]1[O-]	MPTP inh 64.6 (no result: Hep lipid drop) | Rh123 counter inactive | MPTP abs DR 8.67 | MPTP counter DR inactive
Cc1cc(Br)ccc1OCCCN1CCC(C(O)(c2ccccc2)c2ccccc2)CC1	none (no result: V-ATPase pHluor, MPTP inh, Hep lipid drop, aDG glyco up)
Cc1ccccc1C1CCC2(CCC(=O)N2CC[C@@H](O)c2ccccc2)CC1 (stereo partly specified)	none (no result: V-ATPase pHluor, MPTP inh, Hep lipid drop, aDG glyco up)
COc1ccc(S(=O)(=O)Nc2ccccc2C(=O)Nc2nc(-c3ccc(F)cc3)cs2)cc1OC	MPTP inh 97 | Rh123 counter 42
CCOC(=O)[C@]12CCCC=C1N(Cc1ccc(OC)cc1)C(=O)[C@@H]2CC(=O)NCc1ccccc1	none (no result: V-ATPase pHluor, MPTP inh, Hep lipid drop, aDG glyco up)
CCOc1ccc2nc(SCC(=O)Nc3ccc(S(=O)(=O)N4CCCC4)cc3)c(C)cc2c1	none
COc1ccc(CCNCc2ccc(OCc3ccccc3)cc2)cc1	MPTP inh 98 | Rh123 counter inactive | MPTP abs DR 4.4 | MPTP counter DR 28
O=C(Nc1ccc(Cl)c(Cl)c1)N1CCSC1c1ccco1 (stereo unspecified)	MPTP inh 91.8 (no result: Hep lipid drop) | Rh123 counter 91.0
N#C/C(=C/c1cn(-c2ccccc2)nc1-c1cccc(OCc2ccc(F)cc2)c1)C(=O)NCCCn1ccnc1	MPTP inh 54 | Rh123 counter inactive | MPTP abs DR inactive | MPTP counter DR inactive
CC(C)(C)NC(=O)C(c1ccco1)N(C(=O)Cn1nnc(-c2ccc(F)cc2)n1)c1cccc(F)c1 (stereo unspecified)	none
O=C(CCNC(=O)C1CCN(S(=O)(=O)c2ccccc2)CC1)NCCc1ccc(Cl)cc1	none
CCOC(=O)C1=C(CC)Nc2ccccc2N=C1NC(=O)Nc1ccc(Cl)c(Cl)c1	MPTP inh 97 | Rh123 counter 62
C[C@H]1[C@@H](N(C)C)CC[C@@]23CCCN2C(=O)CCC[C@@H]13	none (no result: V-ATPase pHluor, MPTP inh, Hep lipid drop, aDG glyco up)
Cc1ccc(NC(=O)C2C(c3ccccc3)C2(Cl)Cl)c(C)c1 (stereo unspecified)	MPTP inh 53 | Rh123 counter 62
COC(=O)c1scc(C#N)c1N/N=C(\C#N)S(=O)(=O)c1ccc(Cl)cc1	MPTP inh 67 | Rh123 counter 84
CC[C@H](CCCc1ccccc1OC)CCS(=O)(=O)N(C)C	none (no result: V-ATPase pHluor, MPTP inh, Hep lipid drop, aDG glyco up)
Cc1[nH]c2ccc(-c3n[nH]c(=S)n3-c3ccccc3)cc2c1C	none
Cc1occc1-c1nnc(SCC(=O)Nc2nc(C(C)(C)C)cs2)o1	MPTP inh 94 | Rh123 counter 90
O=C(CSc1nnc(COc2ccc(Cl)cc2)n1Cc1ccco1)Nc1ccc(OCc2ccccc2)cc1	none (no result: V-ATPase pHluor, MPTP inh, Hep lipid drop, aDG glyco up)
CC(C)(C)S(=O)N1Cc2cc(C(=O)NCc3ccc4c(c3)OCO4)nc(-c3cccc(-c4ccncc4)c3)c2[C@H]1CCO (stereo partly specified)	none (no result: V-ATPase pHluor, Hep lipid drop)
CC1(c2nnnn2-c2ccc3c(c2)OCCO3)CSCC(=O)N1CCc1c[nH]c2ccccc12 (stereo unspecified)	none (no result: V-ATPase pHluor, MPTP inh, Hep lipid drop, aDG glyco up)
C[C@H]1c2cccc(O)c2C(O)=C2C(=O)[C@]3(O)C(O)=C(C(N)=O)C(=O)[C@@H](N(C)C)[C@@H]3[C@@H](O)[C@@H]21	MPTP inh 79.9 (no result: ADAM10 inh, ADAM17 inh) | Rh123 counter inactive
COC(=O)[C@@]12CCCCC3=C1N(CCC3)C(=O)[C@H]2CC(=O)N1CCCCC1	none (no result: V-ATPase pHluor, MPTP inh, Hep lipid drop, aDG glyco up)
O=S1(=O)c2ccc(N3CC[C@@H](O)C3)cc2O[C@@H]2CCN1C2	none (no result: V-ATPase pHluor, MPTP inh, Hep lipid drop, aDG glyco up)
COc1ccc2c(c1)N[C@@](CCNC=O)(c1[nH]c3ccccc3c1CCNC=O)C2=O	none (no result: V-ATPase pHluor, MPTP inh, Hep lipid drop, aDG glyco up)
O=C(CCc1nc(-c2ccccc2F)no1)NCCc1c[nH]c2ccccc12	none (no result: V-ATPase pHluor, MPTP inh, Hep lipid drop, aDG glyco up)
N#Cc1cccc(C(=O)N2CCC(Oc3cccnc3)CC2)c1	none (no result: V-ATPase pHluor, MPTP inh, Hep lipid drop, aDG glyco up)
COc1ccc(/C=C/C(=O)c2ccoc2)cc1	none (no result: Hep lipid drop)
CCn1c2ccccc2c2cc(NC(=O)CNCC3CCCO3)ccc21 (stereo unspecified)	MPTP inh 61 | Rh123 counter inactive | MPTP abs DR inactive | MPTP counter DR inactive
CCCC1CCC2(CCCN2CCOC(=S)Nc2ccccc2Br)CC1 (stereo unspecified)	none (no result: V-ATPase pHluor, MPTP inh, Hep lipid drop, aDG glyco up)
COC(=O)c1ccc2c(c1)C(C)(C)C(/C=C/c1ccc(O)cc1)=[N+]2C	MPTP inh 86.2, Hep lipid drop 119.4 | Rh123 counter inactive
O=C(N/N=C/c1cc([N+](=O)[O-])cc(Br)c1O)C12CC3CCC(CC(C3)C1)C2	MPTP inh 84 (no result: Hep lipid drop) | Rh123 counter 28
COC(=O)[C@@]12CCCCC3=C1N(CCC3)C(=O)[C@H]2CC(=O)NCCc1ccccc1OC	none (no result: V-ATPase pHluor, MPTP inh, Hep lipid drop, aDG glyco up)
O=[N+]([O-])c1ccc(N2CCN(Cc3ccccc3)CC2)c2c1no[n+]2[O-]	MPTP inh 98 (no result: Hep lipid drop) | Rh123 counter inactive
CCSc1nsc(NC(=O)Nc2ccccc2F)n1	MPTP inh 66 | Rh123 counter 87
C/C(=N\OC(=O)Nc1ccc(Cl)cc1)c1ncc(C(F)(F)F)cc1N1CCOCC1	MPTP inh 98.6 | Rh123 counter 93.6
